Active and inactive are the calls of the source. No cut-off for these calls is given here.
Tests used:
[1] = Cell cycle arrest in human ViBo cells assessed as accumulation at G1 phase at 65 uM after 24 hrs by flow cytometry; format: functional, cell-based; settings: 42 uM, in the assay text read “at 42 uM” for “at 65 uM”
Procedure, shortened: (§1)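 Seeded at 10^5 cells/mL and grown 24 h, then exposed to 42 or 65 μM for 24 h, with ethanol as control. Harvested with versene, fixed and permeabilized in 50% methanol/PBS, treated with RNase (2.5 U/mL), stained with propidium iodide (0.2 μg/mL). Flow cytometry gave % DNA distribution by phase; Student's t-test versus ethanol.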

Ca-Ski [2] = assay: Induction of apoptosis in human CaSki cells assessed as caspase 3 activation at 65 uM after 24 hrs by immunocytochemistry; format: functional, cell-based
Procedure, shortened: (§2)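 Seeded at […] in RPMI-1640 with 5% NCS for 24 h, then treated with 42 or 65 μM. Fixed in formaldehyde, permeabilized in 0.5% Triton X-100, blocked. Rabbit polyclonal anti-active caspase-3 (1:50), then FITC goat anti-rabbit (1:200), DAPI counterstain. Epifluorescence microscopy; representative of three independent assays.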

[3] = Antiproliferative activity non-tumor human cervical fibroblast at 65 uM after 24 hrs by crystal violet staining
Procedure, shortened: (§3)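 Primary fibroblasts from hysterectomy cervix explants of patients without malignant disease. Tissue digested with 0.05% trypsin at 37 °C, cultured in RPMI-1640 with 10% NCS, adherent cells subcultured. Exposed to 42 or 65 μM, with 1% ethanol in controls. Cell number by crystal violet staining.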

ViBo [4] = assay: Induction of apoptosis in human ViBo cells assessed as caspase 3 activation at 65 uM after 24 hrs by immunocytochemistry; format: functional, cell-based; procedure, shortened: as §2
ViBo [5] = assay: Induction of apoptosis in human ViBo cells assessed as chromatin condensation at 42 uM after 24 hrs by DAPI staining; format: functional, cell-based
[6] = (§4) Antiproliferative activity human ViBo cells after 24 hrs by crystal violet staining; format: functional, cell-based
Procedure, shortened: (§5)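 Cells kept in RPMI-1640 with 5% newborn calf serum, 37 °C, 5% CO2, in exponential growth. 7500 cells/well seeded and grown 24 h, then exposed to a range of concentrations with ethanol as vehicle (1% in controls). Crystal violet staining after 24 h, absorbance at 590 nm; IC50 from dose–response curves.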

ViBo [7] = assay: as §4; format: functional, cell-based; procedure, shortened: as §5
[8] = Cytotoxicity against human ViBo cells assessed as LDH release at IC50 after 24 hrs by spectrophotometry; format: functional
Procedure, shortened: (§6)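 7500 cells/well grown 24 h, then exposed for 24 h to the line's IC50 concentration or to ethanol (10 μL/mL). LDH in the supernatant read by INT-formazan at 500 nm, expressed against Triton X-100 lysis set as 100%. Mean ± S.D. of three independent experiments with three repetitions; Student's t-test.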

HeLa [9] = assay: Induction of apoptosis in human HeLa cells assessed as caspase 3 activation at 42 uM after 24 hrs by immunocytochemistry; format: functional, cell-based; procedure, shortened: as §2
ViBo [10] = assay: Induction of apoptosis in human ViBo cells assessed as caspase 3 activation at 42 uM after 24 hrs by immunocytochemistry; format: functional, cell-based; procedure, shortened: as §2
HeLa [11] = assay: Induction of apoptosis in human HeLa cells assessed as chromatin condensation at 65 uM after 24 hrs by DAPI staining; format: functional, cell-based
[12] = Cytotoxicity against human lymphocytes assessed as LDH release at IC50 after 72 hrs by spectrophotometry; settings: lymphocyte
Ca-Ski [13] = assay: Cytotoxicity against human CaSki cells assessed as LDH release at IC50 after 24 hrs by spectrophotometry; format: functional; procedure, shortened: as §6
[14] = Antiproliferative activity non-tumor human cervical fibroblast at 42 uM after 24 hrs by crystal violet staining; procedure, shortened: as §3
Ca-Ski [15] = assay: Cell cycle arrest in human CaSki cells assessed as accumulation at G2/M phase at 42 uM after 24 hrs by flow cytometry; format: functional, cell-based; settings: 65 uM, in the assay text read “at 65 uM” for “at 42 uM”; procedure, shortened: as §1
HeLa [16] = assay: Cell cycle arrest in human HeLa cells assessed as accumulation at S phase at 65 uM after 24 hrs by flow cytometry; format: functional, cell-based; procedure, shortened: as §1
[17] = Effect on enriched human lymphocyte proliferation at 42 uM after 72 hrs by CSFE staining; format: cell-based
Procedure, shortened: (§7)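 PBMCs from healthy donors' heparinized blood isolated on a Hypaque gradient; adherent cells removed after 1 h. Labeled with 12 μM CFSE (final) for 15 min at room temperature, quenched with NCS, washed. Plated at 2×10^5 cells/well, unstimulated, PHA-stimulated or treated (42 or 65 μM), five replicates, 72 h at 37 °C.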

ViBo [18] = assay: Induction of apoptosis in human ViBo cells assessed as DNA fragmentation at IC50 after 24 hrs by TUNEL assay; format: functional, cell-based
Procedure, shortened: (§8)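 Cells on coverslips treated at IC50 for 24 h, with ethanol (10 μL/mL) as control. Fixed in 2% formaldehyde 20 min, permeabilized with 0.05% Triton X-100 for 5 min at 4 °C. TdT labeling with biotin-dUTP for 1 h at 37 °C, detected with rhodamine-streptavidin, DAPI counterstain. Fluorescence microscopy; representative of three independent assays.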

HeLa [19] = assay: Antiproliferative activity human HeLa cells after 24 hrs by crystal violet staining; format: functional, cell-based; procedure, shortened: as §5
Ca-Ski [20] = assay: Antiproliferative activity human CaSki cells after 24 hrs by crystal violet staining; format: functional, cell-based; procedure, shortened: as §5
[21] = Effect on enriched human lymphocyte proliferation at 65 uM after 72 hrs by CSFE staining; format: cell-based; procedure, shortened: as §7
HeLa [22] = assay: Cell cycle arrest in human HeLa cells assessed as accumulation at S phase at 42 uM after 24 hrs by flow cytometry; format: functional, cell-based; settings: 65 uM, in the assay text read “at 65 uM” for “at 42 uM”; procedure, shortened: as §1
Ca-Ski [23] = assay: Induction of apoptosis in human CaSki cells assessed as chromatin condensation at 65 uM after 24 hrs by DAPI staining; format: functional, cell-based
HeLa [24] = assay: Induction of apoptosis in human HeLa cells assessed as DNA fragmentation at IC50 after 24 hrs by TUNEL assay; format: functional, cell-based; procedure, shortened: as §8
Ca-Ski [25] = assay: Induction of apoptosis in human CaSki cells assessed as DNA fragmentation at IC50 after 24 hrs by TUNEL assay; format: functional, cell-based; procedure, shortened: as §8
HeLa [26] = assay: Induction of apoptosis in human HeLa cells assessed as caspase 3 activation at 65 uM after 24 hrs by immunocytochemistry; format: functional, cell-based; procedure, shortened: as §2
Ca-Ski [27] = assay: Induction of apoptosis in human CaSki cells assessed as caspase 3 activation at 42 uM after 24 hrs by immunocytochemistry; format: functional, cell-based; procedure, shortened: as §2
HeLa [28] = assay: Cytotoxicity against human HeLa cells assessed as LDH release at IC50 after 24 hrs by spectrophotometry; format: functional; procedure, shortened: as §6
Ca-Ski [29] = assay: Cell cycle arrest in human CaSki cells assessed as accumulation at G2/M phase at 65 uM after 24 hrs by flow cytometry; format: functional, cell-based; procedure, shortened: as §1
[30] = Cell cycle arrest in human ViBo cells assessed as accumulation at G1 phase at 42 uM after 24 hrs by flow cytometry; format: functional, cell-based; procedure, shortened: as §1

With `CC(=O)O[C@H]1CC[C@@]2(C)[C@@H](CC[C@@H]3[C@@H]2CC(=O)[C@]2(C)[C@@H]([C@H](C)C(=O)CC[C@@H](C)CO[C@@H]4O[C@H](CO)[C@@H](O)[C@H](O)[C@H]4O)[C@@H](OC(C)=O)C[C@@H]32)C1` the Activity [1] was “Active”, the Activity (Ca-Ski [2]) was “Active” and the Activity [3] was under 20%. The Activity (ViBo [4]) was “Active”, the Activity (ViBo [5]) was “Active” and the IC50 [6] was 42 µM. For the same compound, the Activity (ViBo [7]) was “Dose-dependent effect”, the Activity [8] was 3% and the Activity (HeLa [9]) was “Active”. For the same compound, the Activity (ViBo [10]) was “Active”, the Activity (HeLa [11]) was “Active” and the Activity [12] was “Non-toxic”. For the same compound, the Activity (Ca-Ski [13]) was 17%, the Activity [14] was under 20% and the Activity (Ca-Ski [15]) was “Active”. The Activity (HeLa [16]) was “Active”, the Activity [17] was 73.88% and the Activity (ViBo [18]) was “Active”. The Activity (HeLa [19]) was “Dose-dependent effect”, the IC50 (HeLa [19]) was 65 µM and the Activity (Ca-Ski [20]) was “Dose-dependent effect”. The IC50 (Ca-Ski [20]) was 65 µM, the Activity [21] was 71.06% and the Activity (HeLa [22]) was “Active”. The Activity (Ca-Ski [23]) was “Active”, the Activity (HeLa [24]) was “Active” and the Activity (Ca-Ski [25]) was “Active”. For the same compound, the Activity (HeLa [26]) was “Active”, the Activity (Ca-Ski [27]) was “Active” and the Activity (HeLa [28]) was 13%. For the same compound, the Activity (Ca-Ski [29]) was “Active” and the Activity [30] was “Active”.
`CC(=O)O[C@H]1CC[C@@]2(C)[C@@H](CC[C@@H]3[C@@H]2CC(=O)[C@]2(C)[C@@H]([C@H](C)C(=O)CC[C@@H](C)CO)[C@@H](OC(C)=O)C[C@@H]32)C1` gave an Activity (Ca-Ski [13]) of 28%.

Source: ChEMBL document CHEMBL1275286, “Synthesis of the steroidal glycoside (25R)-3β,16β-diacetoxy-12,22-dioxo-5α-cholestan-26-yl β-D-glucopyranoside and its anti-cancer properties on cervicouterine HeLa, CaSki, and ViBo cells” (Eur J Med Chem, 2010)
